According to ChEMBL document CHEMBL3351505, “Ultrasound-assisted synthesis of novel 1,2,3-triazoles coupled diaryl sulfone moieties by the CuAAC reaction, and biological evaluation of them as antioxidant and antimicrobial agents” (Eur J Med Chem, 2014):
In brackets after ≈: the same amount, converted by molar mass. Activity calls are given as the source filed them. No cut-off for these calls is given here.

Assays:
[1] = tested on: Klebsiella pneumoniae; assay: Antibacterial activity against Klebsiella pneumoniae ATCC 13883 using 100 uL of test compound after 24 hrs by agar well diffusion method; format: functional
Procedure, shortened: (§1)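 Agar well diffusion. Nutrient agar was spread with bacterial suspension at 1×10⁸ CFU/mL, and 10 mm wells were cut. Wells were loaded with compound solution made at 200 mg per 1 mL DMSO. Plates were incubated 24 h at 37 °C and inhibition zones were measured. DMSO served as the negative control.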

[2] = tested on: Micrococcus luteus; assay: Antibacterial activity against Sarcina lutea after 24 hrs by two fold serial dilution method; format: functional
[3] = Antioxidant activity assessed as DPPH free radical scavenging activity by spectrophotometric assay; format: physicochemical
Procedure, shortened: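 Sample solutions at several concentrations were added to 0.004% DPPH in methanol and incubated 60 min in the dark. Absorbance was read at 517 nm against a blank. Inhibition % = (A_blank − A_sample)/A_blank × 100, where the control contained all reagents except the test compound.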

[4] = tested on: Aspergillus niger; assay: Antifungal activity against Aspergillus niger after 48 hrs by two fold serial dilution method; format: functional
Procedure, shortened: (§2)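 Two-fold serial broth dilution in a suitable broth, run only on compounds giving inhibition zones of at least 16 mm. Final concentrations were […]. Each 5 mL received 0.1 mL inoculum and was incubated 48 h at 28 °C. MIC was the lowest concentration without growth.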

[5] = tested on: Priestia megaterium; assay: Antibacterial activity against Bacillus megaterium ATCC 9885 using 100 uL of test compound after 24 hrs by agar well diffusion method; format: functional; procedure, shortened: as §1
[6] = tested on: Saccharomyces cerevisiae; assay: Antifungal activity against Saccharomyces cerevisiae using 100 uL of test compound after 48 hrs by agar well diffusion method; format: functional
Procedure, shortened: as §1, with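 “Sabouraud dextrose” for “Nutrient”, “yeast or fungal” for “bacterial”, “1×10⁶” for “1×10⁸”, “48” for “24”, “28” for “37”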

[7] = tested on: Klebsiella pneumoniae; assay: Antibacterial activity against Klebsiella pneumoniae ATCC 13883 after 24 hrs by two fold serial dilution method; format: functional
[8] = tested on: Bacillus subtilis; assay: Antibacterial activity against Bacillus subtilis ATCC 6633 using 100 uL of test compound after 24 hrs by agar well diffusion method; format: functional; procedure, shortened: as §1
[9] = tested on: Staphylococcus aureus; assay: Antibacterial activity against Staphylococcus aureus ATCC 29213 after 24 hrs by two fold serial dilution method; format: functional
[10] = tested on: Aspergillus niger; assay: Antifungal activity against Aspergillus niger using 100 uL of test compound after 48 hrs by agar well diffusion method; format: functional
Procedure, shortened: as §1, with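 “Sabouraud dextrose” for “Nutrient”, “yeast or fungal” for “bacterial”, “1×10⁶” for “1×10⁸”, “48” for “24”, “28” for “37”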

[11] = tested on: Pseudomonas aeruginosa; assay: Antibacterial activity against Pseudomonas aeruginosa ATCC 27953 after 24 hrs by two fold serial dilution method; format: functional
[12] = tested on: Priestia megaterium; assay: Antibacterial activity against Bacillus megaterium ATCC 9885 after 24 hrs by two fold serial dilution method; format: functional
[13] = tested on: Staphylococcus aureus; assay: Antibacterial activity against Staphylococcus aureus ATCC 29213 using 100 uL of test compound after 24 hrs by agar well diffusion method; format: functional; procedure, shortened: as §1
[14] = tested on: Escherichia coli; assay: Antibacterial activity against Escherichia coli ATCC 25922 using 100 uL of test compound after 24 hrs by agar well diffusion method; format: functional; procedure, shortened: as §1
[15] = tested on: Saccharomyces cerevisiae; assay: Antifungal activity against Saccharomyces cerevisiae after 48 hrs by two fold serial dilution method; format: functional; procedure, shortened: as §2
[16] = tested on: Escherichia coli; assay: Antibacterial activity against Escherichia coli ATCC 25922 after 24 hrs by two fold serial dilution method; format: functional
[17] = tested on: Pseudomonas aeruginosa; assay: Antibacterial activity against Pseudomonas aeruginosa ATCC 27953 using 100 uL of test compound after 24 hrs by agar well diffusion method; format: functional; procedure, shortened: as §1
[18] = tested on: Candida albicans; assay: Antifungal activity against Candida albicans NRRL Y-477 after 48 hrs by two fold serial dilution method; format: functional; procedure, shortened: as §2
[19] = tested on: Candida albicans; assay: Antifungal activity against Candida albicans NRRL Y-477 using 100 uL of test compound after 48 hrs by agar well diffusion method; format: functional
Procedure, shortened: as §1, with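 “Sabouraud dextrose” for “Nutrient”, “yeast or fungal” for “bacterial”, “1×10⁶” for “1×10⁸”, “48” for “24”, “28” for “37”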

[20] = tested on: Micrococcus luteus; assay: Antibacterial activity against Sarcina lutea using 100 uL of test compound after 24 hrs by agar well diffusion method; format: functional; procedure, shortened: as §1
[21] = tested on: Bacillus subtilis; assay: Antibacterial activity against Bacillus subtilis ATCC 6633 after 24 hrs by two fold serial dilution method; format: functional
[22] = tested on: Escherichia coli; assay: Antibacterial activity against Escherichia coli ATCC 25922 at 50 mg/mL after 24 hrs by agar well diffusion method; format: functional, organism-based
Procedure, shortened: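 Agar well diffusion: bacterial suspension at 1 × 10⁸ CFU/mL spread on nutrient agar; 10 mm wells cut in solidified agar and filled with compound in DMSO; plates incubated 24 h at 37 °C; inhibition zone diameter read; DMSO as negative control.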

[23] = tested on: Candida albicans; assay: Antifungal activity against Candida albicans NRRL Y-477 at 50 mg/mL after 48 hrs by agar well diffusion method; format: functional; conditions: NRRL Y-477, 48 h, read-out: DIZ
[24] = tested on: Aspergillus niger; assay: Antifungal activity against Aspergillus niger at 50 mg/mL after 48 hrs by agar well diffusion method; format: functional; conditions: read-out: DIZ
[25] = tested on: Pseudomonas aeruginosa; conditions: ATCC 27953, 50 mg/mL
[26] = tested on: Bacillus subtilis; conditions: ATCC 6633, 50 mg/mL
[27] = tested on: Saccharomyces cerevisiae; assay: Antifungal activity against Saccharomyces cerevisiae at 50 mg/mL after 48 hrs by agar well diffusion method; format: functional; conditions: read-out: DIZ
[28] = tested on: Priestia megaterium; assay: Antibacterial activity against Bacillus megaterium ATCC 9885 at 50 mg/mL after 24 hrs by agar well diffusion method; format: functional
[29] = tested on: Micrococcus luteus; assay: Antibacterial activity against Sarcina lutea at 50 mg/mL after 24 hrs by agar well diffusion method; format: functional
[30] = tested on: Klebsiella pneumoniae; conditions: ATCC 13883, 50 mg/mL
[31] = tested on: Staphylococcus aureus; conditions: ATCC 29213, 50 mg/mL

Structure (SMILES) | diameter of the inhibition zone (DIZ) [1] [mm] | MIC [2] | IC50 [3] [µg/mL] | MIC [4] [µg/mL] | diameter of the inhibition zone (DIZ) [5] | diameter of the inhibition zone (DIZ) [6] | MIC ([7]; ATCC 13883, 24 h) [µg/mL] | diameter of the inhibition zone (DIZ) [8] | MIC [9] | diameter of the inhibition zone (DIZ) [10] [mm] | MIC [11] | MIC ([12]; ATCC 9885, 24 h) [µg/mL] | diameter of the inhibition zone (DIZ) [13] | diameter of the inhibition zone (DIZ) [14] [mm] | MIC [15] | MIC ([16]; ATCC 25922, 24 h) [µg/mL] | diameter of the inhibition zone (DIZ) [17] [mm] | MIC [18] | diameter of the inhibition zone (DIZ) [19] [mm] | diameter of the inhibition zone (DIZ) [20] [mm] | other results
CC(O)(Cc1cn(CC(=O)c2ccc(S(=O)(=O)c3ccccc3)cc2)nn1)c1ccc(S(=O)(=O)c2ccccc2)cc1 (configuration not stated) | 18 | inactive | 20 (≈ 33.2 µM) | 50 (≈ 83.1 µM) | 17 mm | 17 mm | 200 (≈ 332 µM) | inactive | inactive | 32 | inactive | 200 (≈ 332 µM) | inactive | 19 | 200 µg/mL (≈ 332 µM) | 200 (≈ 332 µM) | 15 | inactive | 15 | 14 | MIC [21]: inactive
CC(O)(Cc1cn(CC(=O)c2ccc(F)cc2)nn1)c1ccc(S(=O)(=O)c2ccccc2)cc1 (configuration not stated) | 19 | 200 µg/mL (≈ 417 µM) | 425 (≈ 886 µM) | 50 (≈ 104 µM) | 17 mm | inactive | 200 (≈ 417 µM) | 19 mm |  | 32 | 200 µg/mL (≈ 417 µM) | 200 (≈ 417 µM) | 17 mm | 19 | inactive | 200 (≈ 417 µM) | 22 | inactive | 15 | 21 | MIC ([9]; ATCC 29213, 24 h): 200 µg/mL (≈ 417 µM); MIC ([21]; ATCC 6633, 24 h): 200 µg/mL (≈ 417 µM)
O=S(=O)(c1ccccc1)c1ccc(C(Cc2cn(Cc3ccccc3)nn2)OCc2cn(Cc3ccccc3)nn2)cc1 (configuration not stated) | 17 | 200 µg/mL (≈ 339 µM) | 500 (≈ 846 µM) | 50 (≈ 84.6 µM) | 14 mm | 18 mm | 200 (≈ 339 µM) | 15 mm | inactive | 30 | 200 µg/mL (≈ 339 µM) |  | 14 mm | 19 | 200 µg/mL (≈ 339 µM) | 200 (≈ 339 µM) | 18 |  | 18 | 17 | MIC [12]: inactive; MIC ([18]; NRRL Y-477, 48 h): 200 µg/mL (≈ 339 µM); MIC [21]: inactive
CC(Cc1cn(CC(=O)c2ccccc2)nn1)(OCc1cn(CC(=O)c2ccccc2)nn1)c1ccc(S(=O)(=O)c2ccccc2)cc1 (configuration not stated) | 23 | 200 µg/mL (≈ 303 µM) | 125 (≈ 189 µM) | 50 (≈ 75.7 µM) | 17 mm | 16 mm | 200 (≈ 303 µM) | 16 mm | inactive | 28 | 200 µg/mL (≈ 303 µM) | 200 (≈ 303 µM) | inactive | 21 | 200 µg/mL (≈ 303 µM) | 200 (≈ 303 µM) | 19 | inactive | 15 | 17 | MIC [21]: inactive
O=C(Cn1cc(CC(O)c2ccc(S(=O)(=O)c3ccccc3)cc2)nn1)c1ccccc1 (configuration not stated) | 22 | 200 µg/mL (≈ 447 µM) | 425 (≈ 950 µM) | 100 (≈ 223 µM) | inactive | inactive | 200 (≈ 447 µM) | 19 mm | inactive | 29 | 200 µg/mL (≈ 447 µM) |  | 14 mm | 17 | inactive | 200 (≈ 447 µM) | 20 | inactive | 12 | 20 | MIC [12]: inactive; MIC ([21]; ATCC 6633, 24 h): 200 µg/mL (≈ 447 µM)
CC(O)(Cc1cn(Cc2ccccc2)nn1)c1ccc(S(=O)(=O)c2ccccc2)cc1 (configuration not stated) | 24 | 200 µg/mL (≈ 461 µM) | 600 (≈ 1380 µM) | 25 (≈ 57.7 µM) | 17 mm | 16 mm | 100 (≈ 231 µM) | 16 mm |  | 32 | 200 µg/mL (≈ 461 µM) | 200 (≈ 461 µM) | 22 mm | 22 | 200 µg/mL (≈ 461 µM) | 200 (≈ 461 µM) | 23 |  | 19 | 23 | MIC ([9]; ATCC 29213, 24 h): 200 µg/mL (≈ 461 µM); MIC ([18]; NRRL Y-477, 48 h): 200 µg/mL (≈ 461 µM); MIC ([21]; ATCC 6633, 24 h): 200 µg/mL (≈ 461 µM)
Clc1ccccc1C(c1ccccc1)(c1ccccc1)n1ccnc1 [CLOTRIMAZOLE] |  | inactive |  | 25 (≈ 72.5 µM) |  |  |  |  | inactive |  | inactive |  |  |  | 25 µg/mL (≈ 72.5 µM) |  |  |  |  |  | diameter of the inhibition zone (DIZ) [22]: inactive; zone of inhibition at 50000 µg/mL [23]: 30 mm; MIC [7]: inactive; zone of inhibition at 50000 µg/mL [24]: 33 mm; MIC [12]: inactive; DIZ [25]: inactive; DIZ [26]: inactive; zone of inhibition at 50000 µg/mL [27]: 31 mm; diameter of the inhibition zone (DIZ) [28]: inactive; MIC [16]: inactive; diameter of the inhibition zone (DIZ) [29]: inactive; DIZ [30]: inactive; MIC ([18]; NRRL Y-477, 48 h): 25 µg/mL (≈ 72.5 µM); DIZ [31]: inactive; MIC [21]: inactive
O=C(Cn1cc(CC(O)c2ccc(S(=O)(=O)c3ccccc3)cc2)nn1)c1ccc(S(=O)(=O)c2ccccc2)cc1 (configuration not stated) | 19 | 100 µg/mL (≈ 170 µM) | 74 (≈ 126 µM) | 50 (≈ 85.1 µM) | 15 mm | 16 mm | 200 (≈ 340 µM) | 20 mm |  | 28 | 200 µg/mL (≈ 340 µM) |  | 17 mm | 17 | 200 µg/mL (≈ 340 µM) |  | 17 | inactive | 15 | 22 | MIC ([9]; ATCC 29213, 24 h): 200 µg/mL (≈ 340 µM); MIC [12]: inactive; MIC [16]: inactive; MIC ([21]; ATCC 6633, 24 h): 200 µg/mL (≈ 340 µM)
